Measurements from ChEMBL document CHEMBL3352206, “Discovery of substituted 4-aminoquinazolines as selective Toll-like receptor 4 ligands” (Bioorg Med Chem Lett, 2014).
The source made the active and inactive calls. The calls are words filed in the database; no cut-off is given here.

Legend:
[1] = target: Toll-like receptor 4 (Homo sapiens) (UniProt O00206); test: Activation of human TLR4 fransfectoma in HEK Blue cells at 0.5 uM relative to LPS; assay type: cell-based; conditions: HEK293
Method in brief: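 hTLR4 HEK Blue transfectoma cells incubated with compound at 0.5 μM for 20–22 h; SEAP read by QuantiBlue OD630. Values normalized to LPS (100 ng/mL) positive control set at 100.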

PBMC [2] = test: Induction of IL-8 level in human PBMC at 0.5 uM by ELISA relative to LPS; assay type: functional
Method in brief: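 Primary human PBMC stimulated overnight with compound at 0.5 μM; IL-8 in supernatant by ELISA, normalized to LPS (100 ng/mL) set at 100.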

HepG2 = test: Cytotoxicity against human HepG2 cells at 10 uM by MTT assay; assay type: functional
Method in brief: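 HepG2 viability by MTT at 10 μM compound; OD570–650 normalized to vehicle-treated cells in the same experiment.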

[3] = target: T1, Toll-like receptor 4/MD-2 (Homo sapiens) (UniProt O00206+Q9Y6Y9); test: Activation of human TLR4/MD2 complex expressed in HEK293 Blue cells assessed as SEAP secretion at 10 uM after 20 to 24 hrs by SEAPorter assay
PBMC [4] = test: Cytotoxicity against human PBMC at 10 uM after 18 hrs incubation by MTT assay; assay type: cell-based
Method in brief: (§1)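 Human PBMC or mouse BMDC incubated 18 h with compound at 10 μM; viability by MTT assay, reported as percent.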

L929 = test: Induction of type 1 IFN release in mouse L929-ISRE cells assessed as luciferase release at 10 uM; assay type: functional, cell-based
Method in brief: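 Human PBMC incubated overnight with compound (10 μM), LPS (10 ng/mL) or vehicle; type I IFN in supernatant quantified as luciferase release from L929-ISRE reporter cells. Mean ± SEM of triplicates.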

BMDC [5] = test: Induction of CD86 expression in wild type CD11c+ population of mouse BMDC; assay type: functional
Method in brief: (§2)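 BMDC from wild-type or Tlr4−/− mice treated with compound or vehicle (0.5% DMSO); stained for CD11c plus CD40, CD80 or CD86. Marker expression assessed by flow cytometry on gated CD11c+ cells.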

BMDC [6] = test: Induction of CD40 expression in wild type CD11c+ population of mouse BMDC; assay type: functional; method in brief: as §2
[7] = Cytotoxicity against mouse BMDC at 10 uM after 18 hrs incubation by MTT assay; method in brief: as §1
[8] = target: T1, Toll-like receptor 4/MD-2 (Homo sapiens); test: Activation of human TLR4/MD2 complex expressed in HEK293 Blue cells coexpressing CD14 assessed as SEAP secretion at 10 uM after 20 to 24 hrs by SEAPorter assay; assay type: cell-based
PBMC [9] = test: Induction of CD80 expression in CD11c+ HLA-DR+ population of human PBMC; assay type: functional, cell-based
Method in brief: (§3)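 Human PBMC incubated overnight with compound at 5 μM; CD80 and CD83 measured by flow cytometry on gated CD11c+HLA-DR+ cells. Two independent experiments.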

[10] = target: Toll-like receptor 4/MD-2/CD14 (Mus musculus) (UniProt Q9QUK6+Q9JHF9+P10810); test: Activation of mouse TLR4/MD2 complex in mouse RAW264.7 cells assessed as induction of NFkappaB activation incubated for 18 hrs
BMDC [11] = test: Induction of IL-6 production in TLR4-deficient mouse BMDC at 10 uM by ELISA; assay type: functional
Method in brief: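 BMDC from wild-type and TLR4-deficient mice stimulated with compound at 10 μM; IL-6 in culture supernatant by ELISA.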

BMDC [12] = test: Induction of CD40 expression in TLR4-deficient CD11c+ population of mouse BMDC; assay type: functional; method in brief: as §2
[13] = target: T1, Toll-like receptor 4/MD-2 (Homo sapiens); test: Activation of human TLR4/MD2 complex in human THP1 cells assessed as induction of NFkappaB activation incubated for 18 hrs; assay type: cell-based; conditions: THP-1
Method in brief: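 CellSensor THP-1 or RAW264.7 cells carrying an NF-κB-driven FRET β-lactamase reporter; graded compound concentrations for 18 h. NF-κB activation normalized to LPS (5 ng/mL) and expressed as percent activation.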

BMDC [14] = test: Induction of CD80 expression in TLR4-deficient CD11c+ population of mouse BMDC; assay type: functional; method in brief: as §2
PBMC [15] = test: Induction of IL-8 expression in human PBMC by ELISA in presence of polymyxin B; assay type: functional, cell-based
Method in brief: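 Human PBMC incubated overnight with compound, alone or with polymyxin B (10 μg/mL); IL-8 in supernatant by ELISA. Mean ± SEM of triplicates, two independent experiments.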

PBMC [16] = test: Induction of IL-8 level in human PBMC at < 1 uM by ELISA; assay type: functional, cell-based
Method in brief: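 Mouse BMDC or human PBMC stimulated overnight with graded compound concentrations; IL-6 (mouse) or IL-8 (human) in supernatant by ELISA. Mean ± SEM of triplicates, two independent experiments.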

[17] = target: Toll-like receptor 4 (Homo sapiens) (UniProt O00206); test: Activation of human TLR4 complex expressed in MD2-deficient HEK293 Blue cells coexpressing CD14 assessed as SEAP secretion at 10 uM after 20 to 24 hrs by SEAPorter assay; assay type: cell-based
PBMC [18] = test: Induction of CD83 expression in CD11c+ HLA-DR+ population of human PBMC; assay type: functional, cell-based; method in brief: as §3
[19] = target: T1, Toll-like receptor 4/MD-2 (Homo sapiens); test: Activation of human TLR4/MD2 complex expressed in HEK293 Blue cells coexpressing CD14 assessed as SEAP secretion at 10 uM after 20 to 24 hrs by SEAPorter assay in presence of Rhodobacter sphaeroides LPS; assay type: cell-based
Method in brief: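 hTLR4/MD-2/CD14 transfectoma cells given 10 μM compound or 10 ng/mL LPS, with or without the TLR4 antagonist LPS-RS (Rhodobacter sphaeroides LPS; 12, 111, 1000 ng/mL). TLR4/NF-κB activation read as SEAP in supernatant. One-way ANOVA with Dunnett's test versus vehicle.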

BMDC [20] = test: Induction of CD80 expression in wild type CD11c+ population of mouse BMDC; assay type: functional; method in brief: as §2
BMDC [21] = test: Induction of CD86 expression in TLR4-deficient CD11c+ population of mouse BMDC; assay type: functional; method in brief: as §2

Sequence of Toll-like receptor 4 (Homo sapiens) (O00206 whole entry): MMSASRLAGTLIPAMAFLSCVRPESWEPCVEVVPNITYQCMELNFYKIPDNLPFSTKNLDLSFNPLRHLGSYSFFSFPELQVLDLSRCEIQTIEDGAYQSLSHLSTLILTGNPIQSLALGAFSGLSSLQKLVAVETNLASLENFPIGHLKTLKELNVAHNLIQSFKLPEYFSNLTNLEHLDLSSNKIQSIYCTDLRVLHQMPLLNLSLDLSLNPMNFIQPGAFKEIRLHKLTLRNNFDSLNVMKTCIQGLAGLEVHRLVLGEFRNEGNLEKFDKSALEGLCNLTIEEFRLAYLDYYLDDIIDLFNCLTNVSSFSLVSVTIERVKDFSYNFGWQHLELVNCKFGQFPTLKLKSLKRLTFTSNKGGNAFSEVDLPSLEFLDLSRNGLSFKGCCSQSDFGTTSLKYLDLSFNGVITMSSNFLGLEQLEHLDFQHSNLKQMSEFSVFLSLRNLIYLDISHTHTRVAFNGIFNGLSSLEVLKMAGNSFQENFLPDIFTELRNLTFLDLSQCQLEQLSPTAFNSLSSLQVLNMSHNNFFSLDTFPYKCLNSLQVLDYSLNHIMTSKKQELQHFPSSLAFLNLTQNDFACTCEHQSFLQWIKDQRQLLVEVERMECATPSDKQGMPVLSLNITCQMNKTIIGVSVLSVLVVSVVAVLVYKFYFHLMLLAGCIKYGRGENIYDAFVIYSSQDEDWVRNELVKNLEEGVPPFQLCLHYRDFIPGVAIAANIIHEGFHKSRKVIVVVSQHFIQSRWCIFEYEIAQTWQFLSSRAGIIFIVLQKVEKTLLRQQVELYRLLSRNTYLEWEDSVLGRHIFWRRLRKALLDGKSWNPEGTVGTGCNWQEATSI

Row | Activity [1] [%] | SMILES | Activity (PBMC [2]) [%] | Activity (HepG2) [%] | also measured
1 | 2.2 | CCNC(=O)c1nc(Nc2cc(Oc3ccccc3)cc([N+](=O)[O-])c2)c2ccccc2n1 | 1.5 | 107.4 | –
2 | 49.1 | CCOC(=O)c1nc(Nc2cc(Oc3ccccc3)cc([N+](=O)[O-])c2)c2ccccc2n1 | – | 93.5 | Activity [3]: inactive; Activity (PBMC [4]): 112%; Activity (L929): Active; Activity (BMDC [5]): Active; Activity (BMDC [6]): Active; Activity [7]: 117%; Activity [8]: Active; Activity (PBMC [9]): Active; Activity [10]: Active; Activity (BMDC [11]): inactive; Activity (BMDC [12]): inactive; Activity [13]: Active; Activity (BMDC [14]): inactive; Activity (PBMC [15]): Active; Activity (PBMC [16]): Active; Activity [17]: inactive; Activity (PBMC [18]): Active; Activity [19]: inactive; Activity (BMDC [20]): Active; Activity (BMDC [21]): inactive
3 | 67.8 | CC(C)OC(=O)c1nc(Nc2cc(Oc3ccccc3Br)cc([N+](=O)[O-])c2)c2ccccc2n1 | – | 106.5 | –
4 | 65.5 | CCOC(=O)c1nc(Nc2cc(Oc3ccccc3I)cc([N+](=O)[O-])c2)c2ccccc2n1 | – | 93.8 | –
5 | 0.8 | CCOC(=O)c1nc(Nc2cc(Oc3ccc4ccccc4c3)cc([N+](=O)[O-])c2)c2ccccc2n1 | 0 | 111.4 | –
6 | 0 | NC(=O)c1nc(Nc2cc(Oc3ccccc3)cc([N+](=O)[O-])c2)c2ccccc2n1 | 0.3 | 78.4 | –
7 | 4.2 | CCOC(=O)c1nc(Nc2cc(Oc3ccccc3CC)cc([N+](=O)[O-])c2)c2ccccc2n1 | 3.2 | 98.9 | –
8 | 73.9 | CCOC(=O)c1nc(Nc2cc(Oc3ccccc3Cl)cc([N+](=O)[O-])c2)c2ccccc2n1 | – | 107.4 | –
9 | 7.4 | CC(C)OC(=O)c1nc(Nc2cc(Oc3ccccc3)cc([N+](=O)[O-])c2)c2ccccc2n1 | 2.1 | 65.6 | –
10 | 0.5 | CCOC(=O)c1nc(Nc2cc(Oc3ccc(C)cc3)cc([N+](=O)[O-])c2)c2ccccc2n1 | 0.4 | 108.8 | –
11 | 79 | CCOC(=O)c1nc(Nc2cc(Oc3ccccc3Br)cc([N+](=O)[O-])c2)c2ccccc2n1 | – | 90.8 | –
12 | 8.4 | CC(C)CCOC(=O)c1nc(Nc2cc(Oc3ccccc3)cc([N+](=O)[O-])c2)c2ccccc2n1 | 2.2 | 63.4 | –
13 | 14.5 | CCOC(=O)c1nc(Nc2cc(Oc3cccc(C)c3)cc([N+](=O)[O-])c2)c2ccccc2n1 | 5.8 | 109.9 | –
14 | 0.6 | CCOC(=O)c1nc(Nc2cc(N)cc(Oc3ccccc3)c2)c2ccccc2n1 | 0.3 | 106.1 | –
15 | 1.1 | Nc1cc(Nc2nc(C(=O)O)nc3ccccc23)cc(Oc2ccccc2)c1 | 0.3 | 105 | –
16 | 0.6 | O=C(O)c1nc(Nc2cc(Oc3ccccc3)cc([N+](=O)[O-])c2)c2ccccc2n1 | 0.5 | 84.5 | –
17 | 1.6 | O=C(O)c1nc(Nc2cc(Oc3ccccc3Br)cc([N+](=O)[O-])c2)c2ccccc2n1 | 0 | 96.3 | –
18 | 58.7 | CCOC(=O)c1nc(Nc2cc(Oc3ccccc3C(F)(F)F)cc([N+](=O)[O-])c2)c2ccccc2n1 | – | 67.1 | –
19 | 0.4 | COC(=O)c1nc(Nc2cc(Oc3ccccc3)cc([N+](=O)[O-])c2)c2ccccc2n1 | 0.2 | 116.4 | –
20 | 0.6 | CCOC(=O)c1nc(Nc2cc(Oc3c(C)cccc3C)cc([N+](=O)[O-])c2)c2ccccc2n1 | 0 | 106.3 | –
21 | 45.5 | CCOC(=O)c1nc(Nc2cc(Oc3ccccc3C)cc([N+](=O)[O-])c2)c2ccccc2n1 | – | 96.7 | –
